CHOP UPR activ = activators of apoptotic arm of unfolded protein response (CHOP); AID 449763; activation, % at 10 µM; CHO-CHOP luciferase reporter, UPR activation, luminescence; percent of tunicamycin response over DMSO baseline; 330,000 tested, 0.34% active;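 active means at 10 µM dose, activation of 40% or more, normalized to positive control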
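System: CHO-CHOP luciferase reporter cell line; amount: 500 cells/well; buffer or medium: F12 medium containing 10% fetal bovine serum; incubation: 6 h compound exposure at 37 °C after overnight seeding; measured by: luciferase luminescence after 10 min with Steady-Glo reagent; evaluation: % reporter activation, DMSO baseline versus tunicamycin full activation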
697 NFkB inh = lowers PMA/ionomycin-induced NF-kB signal in 697 B cells; 697 B-cell NF-kB luciferase reporter, 16 h; inhibition, % at 4 µM; 330,000 tested, 0.33% active; AID 435022; in the data active means inhibition above about 35%
XBP1 UPR activ = adaptive UPR (XBP1) activation; 330,000 tested, 0.33% active; CHO-XBP1 luciferase reporter, IRE1-XBP1 UPR activation, luminescence; percent of tunicamycin response, DMSO as zero; activation, % at 20 µM; AID 463104;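 active means versus positive control, 20 µM dose yields 30% or more activation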
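incubation = overnight seeding at 37 °C, 6 h compound treatment at 37 °C | assay system = CHO-XBP1 cells stably carrying IRE1-XBP1-driven luciferase reporter | input = 1000 cells per well | detection = luciferase luminescence | dosing = single point, 20 µM final compound, 1% DMSO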
Jurkat NFkB inh = lowers PMA/ionomycin-induced NF-kB signal in Jurkat cells; AID 435003; inhibition, % at 4 µM; 330,000 tested, 0.53% active; PMA/ionomycin-induced NF-kB luciferase reporter, luminescence; in the data active means inhibition above about 50%
CRFBP-R2 block = antagonists of CRF-binding protein/CRF-R2 receptor complex; HEK293 CRF-R2/CRF-BP, CRF-induced calcium fluorescence; inhibition, % at 11.8 µM; 350,000 tested, 0.59% active; AID 588475;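 active means inhibition of the ligand-induced calcium signal above about 50% at the single tested concentration, limit read from the data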
UPR CHOP confirm = apoptotic UPR (CHOP) activation, confirmed; shares compounds with CHOP UPR activ; CHO-CHOP cells, CHOP-luciferase reporter luminescence; percent of tunicamycin response, DMSO as zero; activation, % at 10 µM; 1,000 tested, 64% active; AID 463112; in the data active means activation above about 33%
UPR XBP1 confirm = confirmation of adaptive unfolded protein response (XBP1) activators | shares compounds with XBP1 UPR activ | CHO-XBP1 IRE1-XBP1 luciferase reporter, luminescence | activation, % at 20 µM | 1,000 tested, 63% active | AID 485299;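 active means reporter signal at least 30% of the positive control's activation in two or more of four replicate wells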
Of the large screens only hits and unclear results are named; the others gave an inactive call (follow-up assays come after a bar, where shown); ! = not confirmed by another sample. This is a sample that favours compounds with a hit; in the whole collection about 1.8% have one here.

Cc1ccc(-n2c(O)c(/C=N/c3ncc(Br)cc3Br)c(=O)[nH]c2=O)cc1	XBP1 UPR activ 31 | UPR XBP1 confirm 52
CCN(CC)c1ccc(N=Cc2c(O)n(Cc3ccccc3)c(=O)[nH]c2=O)cc1	XBP1 UPR activ 31 | UPR XBP1 confirm 35!
CCCCn1c(NC(=O)c2ccco2)c(C(=O)OCC)c2nc3ccccc3nc21	CHOP UPR activ 47, XBP1 UPR activ 40 | UPR CHOP confirm inactive | UPR XBP1 confirm inactive
CCCCn1c(NS(=O)(=O)c2ccc(C)cc2)c(C(=O)OCC)c2nc3ccccc3nc21	none
CN1C(=O)/C(=C/c2cccn2-c2ccc3ccccc3c2)C(=O)NC1=S	CHOP UPR activ 145, XBP1 UPR activ 116 | UPR CHOP confirm 151 | UPR XBP1 confirm inactive
CCC1=Nc2cc(C(=O)N3CCC4(CC3)OCCO4)ccc2Sc2ccc(Br)cc21	none
C[C@]12CCC3C(CC[C@@H]4C[C@H](O)CC[C@]34C)C1CCC2=O (some centres undefined)	none
Cc1cccc(-n2c(O)c(C=Nc3ccc(Br)cn3)c(=O)[nH]c2=O)c1	none
C[CH2][Hg][S]c1ccccc1C(=O)O	none
CCN(CC)c1ccc(/C=C/[N+](=O)[O-])cc1	XBP1 UPR activ 112 | UPR XBP1 confirm 76

From PubChem BioAssay
